The test system of data set [1] is Klebsiella pneumoniae. Nature of the data set: Potentiation of colistin-induced antimicrobial activity against colistin-resistant Klebsiella pneumoniae isolate C3 assessed as fold reduction in colistin MIC at 60 uM after 18 hrs by broth microdilution assay. In kind it is functional. The method in brief: (§1)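 Checkerboard-style resensitization following adapted CLSI broth microdilution. Bacteria were grown 4–6 h in CAMHB and subcultured to 5×10^5 CFU/mL. Adjuvant was added from DMSO stock and held constant while colistin was serially diluted in the dosed subculture. Plates were incubated stationary at 37°C for 18 h, then MICs were read. Fold reduction was taken relative to the colistin MIC without adjuvant.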
Background: Broth dilution looks for growth in wells or tubes with falling amounts of substance.

In data set [2] the test system is Acinetobacter baumannii. The experiment in a line: Potentiation of colistin-induced antimicrobial activity against colistin-resistant Acinetobacter baumannii isolate 3941 assessed as fold reduction in colistin MIC at 60 uM after 18 hrs by broth microdilution assay. In kind it is functional. The method in brief:
as §1

The subject of data set [3] is Escherichia coli. Nature of the data set: Toxicity in Escherichia coli ATCC 25922 after 18 hrs by broth microdilution assay. The class given is organism-based. To be noted: in vitro. The method in brief:
(§2)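 Single-agent MIC per CLSI broth microdilution. Cells from a 4–6 h culture in cation-adjusted Mueller-Hinton broth adjusted to 5 ×10^5 CFU/mL. Compound (DMSO stock) added to 200 μM top concentration and twofold serially diluted six times, with an untreated control row. Plates sealed and incubated stationary at 37°C for 18 h before MIC read.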

The subject of data set [4] is Acinetobacter baumannii. Nature of the data set: Potentiation of colistin-induced antimicrobial activity against Acinetobacter baumannii ATCC 17978 assessed as fold reduction in colistin MIC at 60 uM after 18 hrs by broth microdilution assay. In kind it is functional. The method in brief: (§3)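 Bacteria grown 4–6 h in cation-adjusted Mueller-Hinton broth and diluted to 5 ×10^5 CFU/mL. Adjuvant from DMSO stock held at fixed 60 μM while colistin is twofold serially diluted in the same adjuvant-dosed broth. Plates sealed and kept stationary at 37°C for 18 h. Colistin MIC read and fold reduction taken relative to colistin alone.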

Data set [5] relates to Escherichia coli. The experiment in a line: Potentiation of colistin-induced antimicrobial activity against colistin-resistant Escherichia coli ATCC 25922 expressing mcr1 gene assessed as fold reduction in colistin MIC at 60 uM after 18 hrs by broth microdilution assay. The class given is functional. The method in brief:
as §1

The test system of data set [6] is Acinetobacter baumannii. Nature of the data set: Potentiation of colistin-induced antimicrobial activity against colistin-sensitive Acinetobacter baumannii 5075 assessed as fold reduction in colistin MIC at 60 uM after 18 hrs by broth microdilution assay. The class given is functional. The method in brief:
as §3

Data set [7] has as its system Acinetobacter baumannii. The experiment in a line: Potentiation of colistin-induced antimicrobial activity against colistin-resistant Acinetobacter baumannii isolate 4112 assessed as fold reduction in colistin MIC at 60 uM after 18 hrs by broth microdilution assay. In kind it is functional. The method in brief:
as §1

Data set [8] deals with Klebsiella pneumoniae. Nature of the data set: Potentiation of colistin-induced antimicrobial activity against colistin-resistant Klebsiella pneumoniae B9 assessed as fold reduction in colistin MIC at 60 uM after 18 hrs by broth microdilution assay. In kind it is functional. The method in brief:
as §1

For data set [9], the system named is Klebsiella pneumoniae. The experiment in a line: Toxicity in Klebsiella pneumoniae B9 after 18 hrs by broth microdilution assay. The class given is organism-based. The method in brief: as §2
The subject of data set [10] is Escherichia coli. The experiment in a line: Potentiation of colistin-induced antimicrobial activity against Escherichia coli ATCC 25922 assessed as fold reduction in colistin MIC at 60 uM after 18 hrs by broth microdilution assay. In kind it is functional. The method in brief: as §3
Data set [11] concerns Acinetobacter baumannii. The experiment in a line: Potentiation of colistin-induced antimicrobial activity against colistin-resistant Acinetobacter baumannii ATCC 17978 expressing mcr1 gene assessed as fold reduction in colistin MIC at 60 uM after 18 hrs by broth microdilution assay. In kind it is functional. The method in brief:
as §1

For data set [12], the system named is Klebsiella pneumoniae. The experiment in a line: Potentiation of colistin-induced antimicrobial activity against Klebsiella pneumoniae ATCC BAA-2146 expressing NDM1 gene assessed as fold reduction in colistin MIC at 60 uM after 18 hrs by broth microdilution assay. The class given is functional. The method in brief:
as §3

The subject of data set [13] is Acinetobacter baumannii. Nature of the data set: Toxicity in Acinetobacter baumannii ATCC 17978 expressing mcr1 gene after 18 hrs by broth microdilution assay. The class given is organism-based. The method in brief: as §2
Data set [14] relates to Acinetobacter baumannii. The experiment in a line: Potentiation of colistin-induced antimicrobial activity against colistin-resistant Acinetobacter baumannii isolate 3942 assessed as fold reduction in colistin MIC at 60 uM after 18 hrs by broth microdilution assay. In kind it is functional. The method in brief: as §1
Data set [15] has as its system Klebsiella pneumoniae. Nature of the data set: Potentiation of colistin-induced antimicrobial activity against colistin-resistant Klebsiella pneumoniae isolate A5 assessed as fold reduction in colistin MIC at 60 uM after 18 hrs by broth microdilution assay. The class given is functional. The method in brief: as §1
Data set [16] concerns Acinetobacter baumannii. Nature of the data set: Potentiation of colistin-induced antimicrobial activity against colistin-resistant Acinetobacter baumannii 4106 assessed as fold reduction in colistin MIC at 60 uM after 18 hrs by broth microdilution assay. In kind it is functional. The method in brief: as §1
Data set [17] deals with Acinetobacter baumannii. The experiment in a line: Toxicity in Acinetobacter baumannii 4106 after 18 hrs by broth microdilution assay. To be noted: in vitro. In kind it is organism-based. The method in brief: as §2

Consider `O=C(NCCCc1c[nH]c2ccccc12)c1cc(Br)c(Br)[nH]1`, for which the “fold change (FC)” value is 1024 in the data set on Klebsiella pneumoniae [1]; 256 in the data set with Acinetobacter baumannii [2]; 4 with Acinetobacter baumannii [4]; 16 in the data set with Escherichia coli [5]; 4 with Acinetobacter baumannii [6]; 256 with Acinetobacter baumannii [7]. The “fold change (FC)” value in the data set on Klebsiella pneumoniae [8] worked out at 4096; with Escherichia coli [10], 2; in the data set with Acinetobacter baumannii [11], 32; in the data set on Klebsiella pneumoniae [12] it was 2; in the data set on Acinetobacter baumannii [14] it was 256; with Klebsiella pneumoniae [15], 256. For the same compound, the “fold change (FC)” value in the data set on Acinetobacter baumannii [16] is reported as 512. Further, the MIC in the data set on Escherichia coli [3], against Klebsiella pneumoniae [9], in the data set with Acinetobacter baumannii [13] and against Acinetobacter baumannii [17] was above 200 µM each time.
Regarding `O=C(NCCc1c[nH]c2ccccc12)c1cc(Br)c(Br)[nH]1`, the “fold change (FC)” value with Klebsiella pneumoniae [1] was found to be 1024; in the data set with Acinetobacter baumannii [2] it was 256; with Acinetobacter baumannii [4] it was 4; with Escherichia coli [5], 8; in the data set on Acinetobacter baumannii [6] it was 2; in the data set on Acinetobacter baumannii [7] it was 512. Besides, the “fold change (FC)” value was determined as 2048 in the data set with Klebsiella pneumoniae [8]; 4 in the data set on Escherichia coli [10]; 32 in the data set on Acinetobacter baumannii [11]; 2 in the data set on Klebsiella pneumoniae [12]; 512 in the data set on Acinetobacter baumannii [14]; 256 with Klebsiella pneumoniae [15]. Besides, the “fold change (FC)” value in the data set with Acinetobacter baumannii [16] came out at 512.
For the compound `O=C(NCCc1c[nH]c2ccccc12)c1cccc(Br)n1`, the “fold change (FC)” value stood at 512 in the data set with Klebsiella pneumoniae [1]; 8 in the data set with Acinetobacter baumannii [2]; 2 with Acinetobacter baumannii [4]; 0 in the data set on Acinetobacter baumannii [6]; 8 in the data set on Acinetobacter baumannii [7]; 1024 in the data set on Klebsiella pneumoniae [8]. The “fold change (FC)” value with Escherichia coli [10] was found to be 2; in the data set on Klebsiella pneumoniae [12] it was 2; with Acinetobacter baumannii [14] it was 8; in the data set on Klebsiella pneumoniae [15] it was 0; with Acinetobacter baumannii [16] it was 16.
As for `O=C(NCCc1c[nH]c2ccccc12)c1cc(I)c(I)[nH]1`, the “fold change (FC)” value is reported as 512 in the data set with Klebsiella pneumoniae [1]; 128 in the data set with Acinetobacter baumannii [2]; 2 in the data set with Acinetobacter baumannii [4]; 4 with Escherichia coli [5]; 2 in the data set with Acinetobacter baumannii [6]; 128 with Acinetobacter baumannii [7]. Further, the “fold change (FC)” value in the data set with Klebsiella pneumoniae [8] is on record as 2048; in the data set on Escherichia coli [10], 2; in the data set with Acinetobacter baumannii [11], 16; with Klebsiella pneumoniae [12], 2; in the data set on Acinetobacter baumannii [14], 128; in the data set with Klebsiella pneumoniae [15], 256. Also, the “fold change (FC)” value in the data set on Acinetobacter baumannii [16] is reported as 128.
As to `Cc1cccc2c(CCNC(=O)c3cc(Br)c(Br)[nH]3)c[nH]c12`, the “fold change (FC)” value worked out at 512 in the data set on Klebsiella pneumoniae [1]; 256 with Acinetobacter baumannii [2]; 2 in the data set on Acinetobacter baumannii [4]; 8 in the data set with Escherichia coli [5]; 2 in the data set on Acinetobacter baumannii [6]; 256 in the data set with Acinetobacter baumannii [7]. For the same compound, the “fold change (FC)” value in the data set on Klebsiella pneumoniae [8] was 512; in the data set with Escherichia coli [10] it was 2; in the data set on Acinetobacter baumannii [11], 32; with Klebsiella pneumoniae [12], 2; in the data set with Acinetobacter baumannii [14], 256; in the data set with Klebsiella pneumoniae [15], 256. For the same compound, the “fold change (FC)” value in the data set on Acinetobacter baumannii [16] came out at 256. Also, the MIC with Escherichia coli [3], with Klebsiella pneumoniae [9], in the data set with Acinetobacter baumannii [13] and in the data set with Acinetobacter baumannii [17] was above 200 µM throughout.
Consider `O=C(NCCc1c[nH]c2cc(F)ccc12)c1cc(Br)c(Br)[nH]1`, for which the “fold change (FC)” value in the data set on Klebsiella pneumoniae [1] was 512; with Acinetobacter baumannii [2], 512; in the data set with Acinetobacter baumannii [4], 2; in the data set on Escherichia coli [5], 8; in the data set on Acinetobacter baumannii [6], 2; in the data set on Acinetobacter baumannii [7], 512. Moreover, the “fold change (FC)” value in the data set with Klebsiella pneumoniae [8] is listed as 64; in the data set with Escherichia coli [10], 2; in the data set with Acinetobacter baumannii [11], 32; in the data set with Klebsiella pneumoniae [12] it was 2; with Acinetobacter baumannii [14], 512; with Klebsiella pneumoniae [15], 256. For the same compound, the “fold change (FC)” value in the data set on Acinetobacter baumannii [16] is listed as 512. The MIC in the data set on Escherichia coli [3], in the data set on Klebsiella pneumoniae [9], in the data set with Acinetobacter baumannii [13] and against Acinetobacter baumannii [17] was above 200 µM throughout.
With `O=C(NCc1cc2ccccc2[nH]1)c1cc(Br)c(Br)[nH]1`, the “fold change (FC)” value was determined as 2048 in the data set on Klebsiella pneumoniae [1]; 256 with Acinetobacter baumannii [2]; 2 in the data set with Acinetobacter baumannii [4]; 16 with Escherichia coli [5]; 2 in the data set on Acinetobacter baumannii [6]; 512 in the data set on Acinetobacter baumannii [7]. Besides, the “fold change (FC)” value came out at 4096 in the data set with Klebsiella pneumoniae [8]; 2 in the data set on Escherichia coli [10]; 32 in the data set with Acinetobacter baumannii [11]; 0 in the data set on Klebsiella pneumoniae [12]; 256 in the data set on Acinetobacter baumannii [14]; 512 in the data set on Klebsiella pneumoniae [15]. For the same compound, the “fold change (FC)” value in the data set on Acinetobacter baumannii [16] is 2048. Also, the MIC in the data set with Escherichia coli [3], with Klebsiella pneumoniae [9], against Acinetobacter baumannii [13] and against Acinetobacter baumannii [17] was above 200 µM throughout.
`O=C(NCCc1c[nH]c2ccccc12)c1cc(I)c[nH]1`: the “fold change (FC)” value with Klebsiella pneumoniae [1] came out at 128; in the data set with Acinetobacter baumannii [2], 64; in the data set with Acinetobacter baumannii [4], 2; in the data set with Acinetobacter baumannii [6], 0; with Acinetobacter baumannii [7], 32; with Klebsiella pneumoniae [8], 2048. Besides, the “fold change (FC)” value is 2 with Escherichia coli [10]; 16 in the data set with Acinetobacter baumannii [11]; 2 in the data set with Klebsiella pneumoniae [12]; 32 in the data set with Acinetobacter baumannii [14]; 32 with Klebsiella pneumoniae [15]; 64 in the data set with Acinetobacter baumannii [16].
Take `O=C(NCc1ccc2cc[nH]c2c1)c1cc(Br)c(Br)[nH]1`: the “fold change (FC)” value turned out to be 512 with Klebsiella pneumoniae [1]; 128 in the data set with Acinetobacter baumannii [2]; 2 with Acinetobacter baumannii [4]; 8 in the data set with Escherichia coli [5]; 2 with Acinetobacter baumannii [6]; 256 with Acinetobacter baumannii [7]. Also, the “fold change (FC)” value in the data set with Klebsiella pneumoniae [8] was 2048; in the data set on Escherichia coli [10], 2; with Acinetobacter baumannii [11] it was 32; with Klebsiella pneumoniae [12], 0; with Acinetobacter baumannii [14], 128; in the data set with Klebsiella pneumoniae [15], 256. Also, the “fold change (FC)” value in the data set with Acinetobacter baumannii [16] is recorded as 256. In addition, the MIC in the data set on Escherichia coli [3], with Klebsiella pneumoniae [9], against Acinetobacter baumannii [13] and in the data set with Acinetobacter baumannii [17] was above 200 µM in each case.

(Values after ChEMBL document CHEMBL4392827, “Tryptamine derivatives disarm colistin resistance in polymyxin-resistant gram-negative bacteria” (Bioorg Med Chem, 2019).)
